The structures appear in SMILES notation. Calls of active or inactive are those of the source. The rule behind the calls is not given here.

Series [1] is described as follows: Therapeutic index, ratio of CC50 for human HuH7 cells to EC50 for HCV genotype 1b infected in human Huh7 cells. The note with it: HuH7 cells.
For series [2], the system named is Hepatitis C virus. The experiment in a line: Antiviral activity against HCV genotype 1b infected in human Huh7 cells assessed as reduction in viral RNA level at 2 uM after 3 days by RT-qPCR. Format: functional, Hepacivirus hominis, Huh-7. The arrangement: scale not given: the % may be the effect or the level left. In a few lines: (§1)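 Replicon-bearing Huh7 cells, 6 X 10^3 per well, exposed to compound in DMSO or DMSO alone for three days at 37 °C/5% CO2. Replicon RNA quantified by TaqMan Cells-to-CT RT-qPCR with NS5B primers/probe, using GAPDH in parallel wells as reference. Level relative to DMSO-treated cells calculated as 2-∆∆CT. Triplicate wells.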

Series [3] concerns Hepatitis C virus. The experiment in a line: Antiviral activity against HCV genotype 1b infected in human Huh7 cells assessed as reduction in viral RNA level at 0.5 uM after 3 days by RT-qPCR. It counts as functional, Hepacivirus hominis, Huh-7. The arrangement: scale not given: the % may be the effect or the level left. As to conditions: in the assay text read “2 uM” for “0.5 uM”. A digest of the protocol:
as §1
On the technique in general: In qPCR the cycle at which signal appears reflects the starting amount.

The target of series [4] is Histone deacetylase 2 (Homo sapiens) (UniProt Q92769). The experiment in a line: Inhibition of full length C-terminal His-tagged human HDAC2 expressed in baculovirus expression system assessed as inhibition of fluorophore 7-amino-4-methylcoumarin release by fluorescence assay.
In series [5] the target is Histone deacetylase 5 (Homo sapiens) (UniProt Q9UQL6). The experiment in a line: Inhibition of full length N-terminal GST-tagged human HDAC5 expressed in baculovirus expression system assessed as inhibition of fluorophore 7-amino-4-methylcoumarin release by fluorescence assay.
Series [6] addresses T1, Protein deacetylase HDAC6 (Homo sapiens) (UniProt Q9UBN7).
T1 sequence (whole entry): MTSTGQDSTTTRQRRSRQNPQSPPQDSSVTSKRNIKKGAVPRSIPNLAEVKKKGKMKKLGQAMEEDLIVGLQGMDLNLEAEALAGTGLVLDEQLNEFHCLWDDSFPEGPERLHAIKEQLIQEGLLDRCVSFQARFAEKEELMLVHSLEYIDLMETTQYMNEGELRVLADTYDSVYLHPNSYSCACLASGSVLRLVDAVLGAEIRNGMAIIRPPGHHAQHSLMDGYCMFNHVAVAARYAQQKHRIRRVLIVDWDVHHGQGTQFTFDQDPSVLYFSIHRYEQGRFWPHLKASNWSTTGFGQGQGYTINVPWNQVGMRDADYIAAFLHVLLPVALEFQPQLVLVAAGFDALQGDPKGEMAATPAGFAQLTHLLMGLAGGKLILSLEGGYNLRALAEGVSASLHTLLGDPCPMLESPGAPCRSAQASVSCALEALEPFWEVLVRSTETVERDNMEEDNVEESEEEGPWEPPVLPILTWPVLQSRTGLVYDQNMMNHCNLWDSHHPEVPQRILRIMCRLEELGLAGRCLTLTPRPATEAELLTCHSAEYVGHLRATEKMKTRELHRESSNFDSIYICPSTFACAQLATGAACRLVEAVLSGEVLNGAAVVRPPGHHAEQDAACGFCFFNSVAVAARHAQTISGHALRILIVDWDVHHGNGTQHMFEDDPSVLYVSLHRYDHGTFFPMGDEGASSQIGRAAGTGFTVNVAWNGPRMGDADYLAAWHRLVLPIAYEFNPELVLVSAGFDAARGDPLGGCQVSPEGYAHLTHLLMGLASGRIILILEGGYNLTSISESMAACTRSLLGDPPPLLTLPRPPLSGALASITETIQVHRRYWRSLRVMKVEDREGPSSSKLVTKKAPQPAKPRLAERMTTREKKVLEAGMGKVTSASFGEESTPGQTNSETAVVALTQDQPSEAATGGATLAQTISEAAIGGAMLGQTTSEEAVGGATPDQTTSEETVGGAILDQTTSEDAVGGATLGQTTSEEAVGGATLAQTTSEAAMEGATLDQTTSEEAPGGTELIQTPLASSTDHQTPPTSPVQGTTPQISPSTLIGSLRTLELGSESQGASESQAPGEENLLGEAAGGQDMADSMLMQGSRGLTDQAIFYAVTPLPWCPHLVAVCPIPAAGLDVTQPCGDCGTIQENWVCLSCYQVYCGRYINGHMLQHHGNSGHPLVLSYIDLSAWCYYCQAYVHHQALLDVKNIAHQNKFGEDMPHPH
The experiment in a line: Inhibition of full length N-terminal GST-tagged human HDAC6 expressed in baculovirus expression system assessed as inhibition of fluorophore 7-amino-4-methylcoumarin release by fluorescence assay.

Series [7] addresses T2, Histone deacetylase 11 (Homo sapiens) (UniProt Q96DB2).
T2 sequence (whole entry): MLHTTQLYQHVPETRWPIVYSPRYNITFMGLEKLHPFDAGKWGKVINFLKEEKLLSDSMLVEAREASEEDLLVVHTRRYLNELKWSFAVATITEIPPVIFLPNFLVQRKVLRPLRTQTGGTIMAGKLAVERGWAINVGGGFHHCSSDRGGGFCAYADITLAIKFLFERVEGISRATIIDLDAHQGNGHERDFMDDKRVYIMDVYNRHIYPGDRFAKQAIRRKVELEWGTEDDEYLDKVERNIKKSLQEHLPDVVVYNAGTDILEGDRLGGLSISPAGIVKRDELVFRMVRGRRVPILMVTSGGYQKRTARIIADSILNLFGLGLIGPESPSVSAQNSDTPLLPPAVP
The experiment in a line: Inhibition of N-terminal GST-tagged human HDAC11 expressed in baculovirus expression system assessed as inhibition of fluorophore 7-amino-4-methylcoumarin release by fluorescence assay.

The target in series [8] is Matrix metalloproteinase-9 (Homo sapiens) (UniProt P14780). The experiment in a line: Inhibition of human recombinant MMP9 catalytic domain (107 to 449 aa) expressed in Escherichia coli.
Series [9] concerns the target Matrix metalloproteinase-14 (Homo sapiens) (UniProt P50281). The experiment in a line: Inhibition of human recombinant […] catalytic domain (112 to 298 aa) expressed in Escherichia coli.
Series [10] addresses Hepatitis C virus serine protease, NS3/NS4A (Hepatitis C virus) (UniProt D2K2A8+A3EZI9). The experiment in a line: Inhibition of HCV NS3/4A protease. The note with it: Hepacivirus hominis.

Chain of Matrix metalloproteinase-9 (Homo sapiens) (P14780 whole entry, the tested form may be a part): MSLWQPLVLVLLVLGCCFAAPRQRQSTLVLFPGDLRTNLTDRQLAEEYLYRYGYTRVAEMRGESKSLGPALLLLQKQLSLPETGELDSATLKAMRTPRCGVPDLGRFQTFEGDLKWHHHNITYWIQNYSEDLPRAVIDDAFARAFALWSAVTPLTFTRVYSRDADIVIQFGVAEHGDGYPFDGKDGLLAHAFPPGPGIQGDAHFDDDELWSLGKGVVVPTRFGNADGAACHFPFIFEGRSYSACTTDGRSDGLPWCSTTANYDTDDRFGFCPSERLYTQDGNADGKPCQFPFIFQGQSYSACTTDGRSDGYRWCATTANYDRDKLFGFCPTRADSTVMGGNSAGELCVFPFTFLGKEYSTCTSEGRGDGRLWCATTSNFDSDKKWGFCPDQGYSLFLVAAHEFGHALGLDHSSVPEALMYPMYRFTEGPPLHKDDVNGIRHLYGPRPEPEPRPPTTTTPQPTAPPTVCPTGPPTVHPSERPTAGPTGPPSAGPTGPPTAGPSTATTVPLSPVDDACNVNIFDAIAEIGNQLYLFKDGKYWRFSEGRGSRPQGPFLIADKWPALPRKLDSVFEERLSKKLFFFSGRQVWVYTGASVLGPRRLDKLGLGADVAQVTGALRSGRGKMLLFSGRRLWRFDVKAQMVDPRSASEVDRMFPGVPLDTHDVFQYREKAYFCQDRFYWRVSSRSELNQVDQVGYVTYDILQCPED
Chain of Histone deacetylase 2 (Homo sapiens) (Q92769 whole entry): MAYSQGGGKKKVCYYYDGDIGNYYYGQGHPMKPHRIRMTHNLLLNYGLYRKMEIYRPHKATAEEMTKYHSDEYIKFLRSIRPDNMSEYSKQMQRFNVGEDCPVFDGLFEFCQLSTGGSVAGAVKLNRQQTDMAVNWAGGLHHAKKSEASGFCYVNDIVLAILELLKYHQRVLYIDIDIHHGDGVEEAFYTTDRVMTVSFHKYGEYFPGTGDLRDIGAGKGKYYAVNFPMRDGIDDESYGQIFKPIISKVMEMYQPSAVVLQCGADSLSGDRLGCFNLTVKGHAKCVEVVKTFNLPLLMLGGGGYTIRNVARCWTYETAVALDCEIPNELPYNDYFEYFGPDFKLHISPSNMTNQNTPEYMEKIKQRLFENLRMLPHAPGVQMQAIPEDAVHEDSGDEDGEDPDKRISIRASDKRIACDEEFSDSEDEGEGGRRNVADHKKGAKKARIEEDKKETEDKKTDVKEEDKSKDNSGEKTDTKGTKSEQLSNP
Chain of Histone deacetylase 5 (Homo sapiens) (Q9UQL6 whole entry): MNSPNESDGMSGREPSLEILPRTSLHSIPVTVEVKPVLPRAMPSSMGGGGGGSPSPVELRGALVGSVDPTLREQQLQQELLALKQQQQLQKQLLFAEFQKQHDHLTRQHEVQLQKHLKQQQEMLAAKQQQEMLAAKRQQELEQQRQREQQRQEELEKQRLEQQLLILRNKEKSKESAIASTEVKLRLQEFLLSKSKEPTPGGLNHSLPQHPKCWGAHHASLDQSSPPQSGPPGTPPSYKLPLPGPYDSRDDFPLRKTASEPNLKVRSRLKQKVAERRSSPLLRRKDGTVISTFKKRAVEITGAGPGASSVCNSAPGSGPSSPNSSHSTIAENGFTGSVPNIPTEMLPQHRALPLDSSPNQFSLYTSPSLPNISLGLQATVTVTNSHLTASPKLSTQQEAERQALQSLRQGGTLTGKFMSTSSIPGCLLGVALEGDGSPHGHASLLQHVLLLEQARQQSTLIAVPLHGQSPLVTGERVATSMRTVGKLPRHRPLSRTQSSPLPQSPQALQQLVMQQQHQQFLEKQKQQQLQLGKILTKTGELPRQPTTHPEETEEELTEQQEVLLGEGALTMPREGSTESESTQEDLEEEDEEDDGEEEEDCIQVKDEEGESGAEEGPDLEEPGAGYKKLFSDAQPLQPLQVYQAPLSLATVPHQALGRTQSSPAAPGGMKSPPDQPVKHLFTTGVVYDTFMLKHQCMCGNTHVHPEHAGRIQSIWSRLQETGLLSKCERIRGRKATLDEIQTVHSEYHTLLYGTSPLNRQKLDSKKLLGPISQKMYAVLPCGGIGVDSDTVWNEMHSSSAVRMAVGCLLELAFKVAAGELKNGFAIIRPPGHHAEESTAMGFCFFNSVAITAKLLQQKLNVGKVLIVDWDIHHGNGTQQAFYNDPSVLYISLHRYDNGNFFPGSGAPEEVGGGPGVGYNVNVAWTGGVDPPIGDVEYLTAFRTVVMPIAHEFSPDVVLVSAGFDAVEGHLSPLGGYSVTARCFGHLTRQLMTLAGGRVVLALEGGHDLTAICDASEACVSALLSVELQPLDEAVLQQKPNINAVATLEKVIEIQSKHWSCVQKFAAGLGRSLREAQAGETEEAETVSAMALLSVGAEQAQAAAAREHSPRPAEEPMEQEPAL

Consider `O=C(NO)c1sc2ccccc2c1S(=O)(=O)c1ccccc1`, for which the selectivity ratio in [1] came out at 93. In addition, the Activity in the series with Hepatitis C virus [2] and with Hepatitis C virus [3] was 75% throughout. Further, the inhibition entry in [4], in series [5], in [6], in series [7] and in series [10] was “inactive” each time. In addition, the inhibition entry in [8] and in series [9] was “Active” in each case.

The values are drawn from ChEMBL document CHEMBL3392986, “Hydroxamic acids block replication of hepatitis C virus” (J Med Chem, 2015).
